Sampled rows, rich in hits. Any-hit rate of the full collection: about 2.1%.
GSK3B inh: inhibitors of human GSK3beta kinase. GST-GSK3beta kinase, ADP-Glo luminescence, 60 min; stronger effect = lower value. activity score (negative = inhibition), % at 10 µM. 0.038% of 300,000 active;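 active = more than half of replicate wells score below -50%, meaning over 50% inhibition versus plate controls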;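 also: 0% = median DMSO wells and -100% = median GW8510 positive control wells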
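Test system: GST-fused GSK3beta enzyme, cell-free | Quantity: 1.6 ng GST-GSK3beta enzyme per well | Reagent: 25 µM ATP with peptide substrate | Schedule: 60 min enzyme reaction, room temperature | Signal: Luminescent ADP-Glo measurement of ADP formed | Read-out basis: Score relative to plate controls | Control set: DMSO and 20 µM GW8510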
STK33 kinase inh: inhibitors of human STK33 kinase; purified STK33, MBP phosphorylation, ADP-Glo luminescence; inhibition, % at 10 µM; 0.073% of 320,000 active; AID 2661;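 active = inhibition at or above 25%, using the most active replicate where run in duplicate; inactive = inhibition below 25%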
MEKK2wt PB1 HTS: raises or lowers MEK5 binding to wildtype human MEKK2 PB1 domain; Q9Y2U5; bead flow cytometry, Alexa488-MEK5 binding to MEKK2 WT; actives lie on both sides; binding response (% of control), % at 10 µM; AID 1531; 1.1% of 290,000 active; in the data active = binding response below about 67% or above about 130%
GSK3A inh: inhibitors of human GSK-3 alpha kinase | P49840 | ADP-Glo luminescence, 60 min | inhibition, % at 10 µM | 0.1% of 320,000 active;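 active = more than half of replicates show inhibition above 20%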;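 also: GST-tagged GSK-3 alpha with peptide substrate and 25 µM ATP; 0% = DMSO neutral wells and 100% = GW8510 positive control wells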
MEKK3 PB1 HTS: modulators (inhibitors or enhancers) of MEK5 binding to human MEKK3 PB1 domain; Q99759; bead-based flow cytometry, Alexa488-MEK5 binding to MEKK3; actives lie on both sides; 0 = blocked by unlabeled MEK5, 100 = vehicle; binding response (% of control), % at 10 µM; 1.4% of 290,000 active;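 active = binding response more than 3 SD above or below the average of its plate-row segment, actives on both sides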;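 also: Alexa488 bead fluorescence after subtracting the streptavidin-only scavenger bead signal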
Target sequence (Q99759 whole entry, looked up, the tested form may be a part): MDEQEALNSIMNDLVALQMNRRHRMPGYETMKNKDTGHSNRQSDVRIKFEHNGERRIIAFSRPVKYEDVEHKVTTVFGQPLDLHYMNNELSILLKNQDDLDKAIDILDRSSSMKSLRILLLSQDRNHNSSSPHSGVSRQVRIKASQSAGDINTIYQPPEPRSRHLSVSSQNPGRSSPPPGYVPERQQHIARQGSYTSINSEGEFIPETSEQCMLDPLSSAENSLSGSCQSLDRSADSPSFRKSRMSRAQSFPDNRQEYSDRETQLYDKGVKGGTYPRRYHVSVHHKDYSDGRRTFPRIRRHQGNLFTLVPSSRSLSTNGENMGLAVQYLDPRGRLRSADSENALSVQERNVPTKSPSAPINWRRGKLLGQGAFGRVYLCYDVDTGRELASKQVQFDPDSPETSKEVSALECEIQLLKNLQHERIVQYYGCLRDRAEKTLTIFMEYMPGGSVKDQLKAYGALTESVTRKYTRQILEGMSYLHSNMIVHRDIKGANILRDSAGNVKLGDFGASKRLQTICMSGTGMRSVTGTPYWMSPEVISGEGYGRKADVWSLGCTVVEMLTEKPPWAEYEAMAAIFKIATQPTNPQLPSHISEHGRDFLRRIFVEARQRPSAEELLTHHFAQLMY
MEKK2mut PB1 HTS: signal of MEK5 binding to mutant human MEKK2 PB1 domain. bead flow cytometry, Alexa488-MEK5 binding to MEKK2 mutant. percent response, % at 10 µM. 0.35% of 290,000 active. AID 1530; in the data active = percent response above about 24%, passing the limit was not always enough
MEKK2wt confirm: raises or lowers MEK5 binding to wildtype human MEKK2, retest. shares compounds with MEKK3 PB1 HTS. bead flow cytometry, Alexa488-MEK5 binding to MEKK2 WT; actives lie on both sides. binding response (% of control), % at 10 µM. 2.4% of 5,900 active. AID 1892; in the data active = binding response below about 16% or above about 210%; inactive = in between
MEKK2mut-MEK5: signal of MEK5 binding to mutant human MEKK2, retest; bead flow cytometry, Alexa488-MEK5 binding to MEKK2 mutant; percent response, % at 10 µM; AID 1893; shares compounds with MEKK3 PB1 HTS; 2% of 5,900 active; in the data active = percent response mostly above about 71%, no sharp cut-off; inactive = mostly below about 38%;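 also: higher means compound restores mutant binding toward wildtype level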
MEKK3-MEK5 inh: MEKK3-MEK5 PB1 inhibition, single concentration confirmation; binding response (% of control), % at 10 µM; shares compounds with MEKK3 PB1 HTS; 1.8% of 5,900 active; AID 1894; bead flow cytometry, Alexa488-MEK5 binding to MEKK3; stronger effect = lower value;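 active = binding response below 72% of control, or above a set upper limit, though filed actives all read lower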;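 also: 100% = DMSO only wells and 0% = binding blocked by excess unlabeled MEK5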
* hit, by the source's call; . = no result given; [ ] = dose if it differs, or a comment.

SMILES | GSK3B inh | STK33 kinase inh | MEKK2wt PB1 HTS | GSK3A inh | MEKK3 PB1 HTS | MEKK2mut PB1 HTS | MEKK2wt confirm | MEKK2mut-MEK5 | MEKK3-MEK5 inh
CCOC(=O)C(=Cc1ccc(Br)cc1)C(=O)OCC | 2 | -2 | 105 | -1 | 103 | 2 | . | . | .
COc1cc(OC)c(C2N(c3ccc(Cl)c(Cl)c3)C(=O)C3CCCN32)cc1OC (stereo not given) | 3 | -1 | 101 | -3 | 99 | 1 | . | . | .
CCOC(=O)C(NC(=O)Nc1ccc(Cl)cn1)(Oc1ccc(F)cc1)C(F)(F)F (stereo not given) | -1 | 0 | 103 | 6 | 152* | 3 | 107 | 11 | 105
CCCCCc1ccc(OCCC[n+]2ccccc2)c(CCCCC)c1 | -8 | 7 | 145* | 11 | 96 | 19 | 146 | 30 | 104
CCOc1cccc2sc(N(CCN(CC)CC)C(=O)c3ccc(S(=O)(=O)N4CCCCC4)cc3)nc12 | 0 | -1 | 128 | -2 | 103 | 16 | . | . | .
CN(Cc1c(C(=O)N/N=C/c2ccccc2)nnn1-c1nonc1N)C1CCCCC1 | 1 | 0 | 100 | 4 | 103 | 1 | . | . | .
O=C(CSc1nc2ccccc2c(=O)n1-c1ccccc1)N/N=C/C=C/c1ccccc1[N+](=O)[O-] | 0 | . | 98 | 0 | 100 | 0 | . | . | .
CC1(C)CC(=O)C(C=Nc2ccc(C(=O)c3ccccc3)cc2N=CC2=C(O)CC(C)(C)CC2=O)=C(O)C1 | 2 | 0 | 95 | -1 | 101 | -4 | . | . | .
CCCCCc1ccc(OCCOCCn2c[n+](C)c3ccccc32)c(CCCCC)c1 | -13 | . | 232* | . | 79 | 23 | 186 | 52 | 106
CC(C)(C)c1ccc(COC(=O)Nc2ccc(F)cc2)cc1 | 2 | -1 | 104 | -2 | 102 | 2 | . | . | .
CCOC(=O)c1c(C)n(-c2ccc(C)cc2)c2ccc(OCC(O)CNCC3CCCO3)cc12 (stereo not given) | 0 | 1 | 124 | 7 | 53 | -7 | . | . | .
COCCN1CCC(CNCc2cn(-c3cc(C)ccc3C)nc2-c2ccccc2)C1 (stereo not given) | 3 | -1 | 163* | -2 | 107 | 9 | 173 | 41 | 111
O=C(CN(c1cccc(Cl)c1)S(=O)(=O)c1ccc(Cl)cc1)NCc1ccccn1 | 5 | 0 | 95 | 1 | 93 | 1 | . | . | .
CCOc1ccc(NC(=O)CCS(=O)(=O)c2ccc(Br)cc2)cc1 | 6 | -2 | 97 | -4 | 91 | -7 | . | . | .
COc1cc2c(cc1OC)C(NNC(=O)c1ccc(Br)o1)=NC(C)(C)C2 | 1 | -1 | 105 | 1 | 100 | 1 | . | . | .
O=C(CN1CCOCC1)Nc1nc(-c2ccc3c(c2)CCN3S(=O)(=O)c2ccccc2)cs1 | -4 | -3 | 3.0*[inhibitor] | 0 | 2.0*[inhibitor] | -26 | 99 | -9 | 101
Cc1nn(C)cc1-c1cc(C(=O)O)c2ccccc2n1 | 3 | 0 | 23*[inhibitor] | -1 | 65*[inhibitor] | -3 | 95 | -3 | 97
Cc1cc(C)c2c(NC(=S)NC(=O)c3ccccc3)n[nH]c2n1 | 2 | -1 | 51 | -3 | 42*[inhibitor] | -18 | 101 | 8 | 104
CCN(CC)CCN(Cc1cc2cc3c(cc2[nH]c1=O)OCCO3)C(=S)NCCCOC | -2 | 1 | 99 | 13 | 101 | 6 | . | . | .
O=S(=O)(c1ccccc1)N1CCN(C/C=C/c2ccccc2)CC1 | 3 | -2 | 103 | -2 | 103 | 3 | . | . | .
NC1=NC[C@H](Cc2ccc(O)cc2)N1CCC12CC3CC(CC(C3)C1)C2 | -5 | 0 | 138* | 9 | 108 | 21 | 128 | 8 | 100
CCCCNC(=O)CSc1nc2ccccc2c(=O)n1CCNC(C)=O | 2 | 0 | 98 | 0 | 104 | 4 | . | . | .
O=C(c1ccco1)N1CCN(C(=O)N2c3ccccc3Sc3ccccc32)CC1 | 1 | 0 | 90 | 0 | 78*[inhibitor] | -8 | 97 | -4 | 96
CCOC(=O)C1=C(C)N(CCCC(=O)O)C(=O)NC1c1cc2ccccc2c2ccccc12 (stereo not given) | 2 | 0 | 99 | . | 105 | 1 | . | . | .
Cc1ccsc1/C=N/NC(=O)CNC(=O)c1cccc([N+](=O)[O-])c1C | 0 | -1 | 98 | -3 | 102 | -1 | . | . | .
SMILES | GSK3B inh | STK33 kinase inh | MEKK2wt PB1 HTS | GSK3A inh | MEKK3 PB1 HTS | MEKK2mut PB1 HTS | MEKK2wt confirm | MEKK2mut-MEK5 | MEKK3-MEK5 inh
O=C(NCCc1nc2ccccc2[nH]1)c1ccc(Br)o1 | . | -3 | 99 | -1 | 98 | -3 | . | . | .
COc1ccc(N(C(=O)c2csnn2)C(C(=O)NC2CCCC2)c2cccs2)cc1 (stereo not given) | 4 | -2 | 101 | -1 | 101 | 0 | . | . | .
O=C(NC1(C(F)(F)F)OCCO1)c1ccc(F)cc1 | 2 | 1 | 97 | 0 | 92 | -1 | . | . | .
CCCC1/C(=N/O)CC(c2ccccc2)NC1c1ccccc1 (stereo not given) | -2 | -1 | 7.0*[inhibitor] | 9 | 4.0*[inhibitor] | -42 | 101 | -3 | 101
CCOC(=O)N1CCC(NC(=O)c2cc(C(=O)Nc3cccc(C(F)(F)F)c3)ccc2CO)CC1 | 0 | 5 | 117 | 4 | 131* | 1 | 103 | -1 | 103
Cc1ccccc1OCc1nnc(SCC(=O)N2CCc3ccccc32)n1C | 1 | 0 | 2.0*[inhibitor] | -1 | 2.0*[inhibitor] | -3 | 100 | -1 | 102
CCOC(=O)C1CCN(C(=O)CCS(=O)(=O)c2ccc3c(c2)CCN3C(C)=O)CC1 | 0 | -3 | 116 | -1 | 126* | 5 | 102 | 2 | 101
Cc1ccc(S(=O)(=O)N2CCOCC2)cc1NC(=O)COC(=O)C1COc2ccccc2O1 (stereo not given) | 2 | 0 | 109 | -2 | 144* | 0 | 101 | -2 | 98
CCn1cc(C(=O)NCC(C)C)c(=O)c2cc(F)c(N3CCN(C)CC3)cc21 | 0 | 1 | 90 | -6 | 89 | -24 | . | . | .
CN(C)CCCN(C(=O)COc1ccccc1)c1nc2ccc(Cl)cc2s1 | -9 | -1 | 167* | . | 105 | 32 | 154 | 20 | 106
COc1ccccc1NC(=O)CNC(=O)c1ccccc1C | 3 | -2 | 78 | 0 | 75*[inhibitor] | -17 | 102 | 3 | 107
O=C(C[n+]1cc(-c2ccccc2)n2c1CCCCC2)c1ccc(Cl)cc1 | 1 | 0 | 142* | 0 | 102 | 25 | 105 | 2 | 94
CCN(CC)c1ccc(/C=C(/C#N)c2nc3ccc(C)cc3[nH]2)c(OC(C)C)c1 | -5 | -1 | 78 | -1 | 115 | 95* | 91 | -18 | 89

Bioassay records from PubChem BioAssay.
